From ChEMBL document CHEMBL3351780, “Novel hybrids of metronidazole and quinolones: synthesis, bioactive evaluation, cytotoxicity, preliminary antimicrobial mechanism and effect of metal ions on their transportation by human serum albumin” (Eur J Med Chem, 2014)
Values after ≈ are worked out from the molar mass of the structure shown.

How the values were obtained:
Format in all cases: functional
Micrococcus luteus = experiment: Antibacterial activity against Micrococcus luteus by two-fold serial dilution method
Method in brief: (§1)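 Standard two-fold serial dilution in 96-well microtest plates following NCCLS. Top dilutions printed as 32, 16, 8, 4, 2, 1, 0.5 ug/mL. Wells inoculated and held at 37 °C for 24 h. Growth judged visually and by spectrophotometer, in triplicate. MIC is the lowest concentration giving complete growth inhibition.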

Staphylococcus aureus [1] = experiment: Antibacterial activity against methicillin-resistant Staphylococcus aureus N315 by two-fold serial dilution method
Method in brief: (§2)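 MIC read as the lowest concentration giving complete growth inhibition. Two-fold serial dilutions were made in 96-well plates following NCCLS, giving a series down to 0.5 µg/mL (…32, 16, 8, 4, 2, 1, 0.5). Plates were inoculated and incubated at 37 °C for 24 h. A DMSO-with-inoculum control without drug was included. Growth was monitored visually and spectrophotometrically, in triplicate.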

Staphylococcus aureus [2] = experiment: Antibacterial activity against Staphylococcus aureus ATCC 25923 by two-fold serial dilution method; method in brief: as §1
Bacillus spizizenii = experiment: Antibacterial activity against Bacillus subtilis ATCC 6633 by two-fold serial dilution method; method in brief: as §1
Pseudomonas aeruginosa = experiment: Antibacterial activity against Pseudomonas aeruginosa by two-fold serial dilution method; method in brief: as §1
Escherichia coli = experiment: Antibacterial activity against Escherichia coli DH52 by two-fold serial dilution method; method in brief: as §1
Shigella dysenteriae = experiment: Antibacterial activity against Shigella dysenteriae by two-fold serial dilution method; method in brief: as §2
[3] = Antibacterial activity against Eberthella typhosa by two-fold serial dilution method; method in brief: as §2
Cyberlindnera jadinii = experiment: Antifungal activity against Candida utilis after 24 hrs by microbroth dilution method; conditions: Williopsis jadinii
Method in brief: (§3)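 Spore suspension prepared in sterile distilled water from one-day-old cultures on Sabouraud agar, final 1-5 x 10^3 spores/mL. Compounds were serially diluted in RPMI 1640 to give eleven dilutions. Incubation at 35 °C for 24 h. Growth read visually and spectrophotometrically, in triplicate. MIC is the lowest concentration with complete inhibition.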

Saccharomyces cerevisiae = experiment: Antifungal activity against Saccharomyces cerevisiae after 24 hrs by microbroth dilution method; method in brief: as §3
Candida albicans = experiment: Antifungal activity against Candida albicans ATCC 76615 after 24 hrs by microbroth dilution method; conditions: ATCC 76615, 24 h; method in brief: as §3
Pichia norvegensis = experiment: Antifungal activity against Candida mycoderma after 24 hrs by microbroth dilution method
Streptococcus pneumoniae = experiment: Antibacterial activity against Streptococcus pneumoniae by two-fold serial dilution method; method in brief: as §1

| Compound | MIC (Micrococcus luteus) [µg/mL] | MIC (Staphylococcus aureus [1]) [µg/mL] | MIC (Staphylococcus aureus [2]) [µg/mL] | MIC (Bacillus spizizenii) [µg/mL] | MIC (Pseudomonas aeruginosa) [µg/mL] | MIC (Escherichia coli) [µg/mL] | MIC (Shigella dysenteriae) [µg/mL] | MIC [3] [µg/mL] | MIC (Cyberlindnera jadinii) [µg/mL] | MIC (Saccharomyces cerevisiae) [µg/mL] | MIC (Candida albicans) [µg/mL] | MIC (Pichia norvegensis) [µg/mL] | MIC (Streptococcus pneumoniae) [µg/mL] |
| --- | --- | --- | --- | --- | --- | --- | --- | --- | --- | --- | --- | --- | --- |
| CCOC(=O)c1cn(CC(O)Cn2c([N+](=O)[O-])cnc2C)c2cc(Cl)c(F)cc2c1=O (racemic) | 128 (≈ 283 µM) | 4 (≈ 8.83 µM) | 64 (≈ 141 µM) | 8 (≈ 17.7 µM) | 32 (≈ 70.7 µM) | 64 (≈ 141 µM) | 16 (≈ 35.3 µM) | 8 (≈ 17.7 µM) | 256 (≈ 565 µM) | 16 (≈ 35.3 µM) | 128 (≈ 283 µM) | 128 (≈ 283 µM) |  |
| CCOC(=O)c1cn(CC(O)Cn2c([N+](=O)[O-])cnc2C)c2ccc(F)cc2c1=O (racemic) | 8 (≈ 19.1 µM) | 4 (≈ 9.56 µM) | 16 (≈ 38.2 µM) | 8 (≈ 19.1 µM) | 16 (≈ 38.2 µM) | 8 (≈ 19.1 µM) | 8 (≈ 19.1 µM) | 4 (≈ 9.56 µM) | 128 (≈ 306 µM) | 32 (≈ 76.5 µM) | 64 (≈ 153 µM) | 128 (≈ 306 µM) |  |
| CCOC(=O)c1cn(CC(O)Cn2cnc([N+](=O)[O-])c2)c2c(Cl)cc(Cl)cc2c1=O (racemic) | 8 (≈ 17.6 µM) | 64 (≈ 141 µM) | 32 (≈ 70.3 µM) | 4 (≈ 8.79 µM) | 16 (≈ 35.1 µM) | 16 (≈ 35.1 µM) | 8 (≈ 17.6 µM) | 16 (≈ 35.1 µM) | 256 (≈ 562 µM) | 32 (≈ 70.3 µM) | 64 (≈ 141 µM) | 64 (≈ 141 µM) |  |
| CCOC(=O)c1cn(CC(O)Cn2cnc([N+](=O)[O-])c2)c2cc(C(F)(F)F)ccc2c1=O (racemic) | 8 (≈ 17.6 µM) | 4 (≈ 8.8 µM) | 8 (≈ 17.6 µM) | 4 (≈ 8.8 µM) | 64 (≈ 141 µM) | 128 (≈ 282 µM) | 16 (≈ 35.2 µM) | 64 (≈ 141 µM) | 16 (≈ 35.2 µM) | 16 (≈ 35.2 µM) | 16 (≈ 35.2 µM) | 32 (≈ 70.4 µM) |  |
| COc1ccc2c(c1)c(=O)c(C(=O)O)cn2CC(O)Cn1cnc([N+](=O)[O-])c1 (centres undefined) | 256 (≈ 659 µM) | 16 (≈ 41.2 µM) | 64 (≈ 165 µM) | 16 (≈ 41.2 µM) | 128 (≈ 330 µM) | 64 (≈ 165 µM) | 16 (≈ 41.2 µM) | 32 (≈ 82.4 µM) | 128 (≈ 330 µM) | 512 (≈ 1320 µM) | 128 (≈ 330 µM) | 128 (≈ 330 µM) | 64 (≈ 165 µM) |
| CCOC(=O)c1cn(CC2CO2)c2cc(Cl)c(F)cc2c1=O (racemic) | 64 (≈ 196 µM) | 8 (≈ 24.6 µM) | 128 (≈ 393 µM) | 128 (≈ 393 µM) | 32 (≈ 98.2 µM) | 64 (≈ 196 µM) | 128 (≈ 393 µM) | 8 (≈ 24.6 µM) | 512 (≈ 1570 µM) | 4 (≈ 12.3 µM) | 64 (≈ 196 µM) | 1 (≈ 3.07 µM) |  |
| CCOC(=O)c1cn(CC2CO2)c2c(F)cc(F)cc2c1=O (racemic) |  |  |  | 32 (≈ 103 µM) |  |  |  | 2 (≈ 6.47 µM) | 512 (≈ 1660 µM) |  |  | 16 (≈ 51.7 µM) |  |
| CCOC(=O)c1cn(CC2CO2)c2ccc(OC)cc2c1=O (racemic) | 128 (≈ 422 µM) | 64 (≈ 211 µM) | 32 (≈ 106 µM) | 16 (≈ 52.8 µM) | 32 (≈ 106 µM) | 16 (≈ 52.8 µM) | 64 (≈ 211 µM) | 1 (≈ 3.3 µM) | 512 (≈ 1690 µM) | 4 (≈ 13.2 µM) | 64 (≈ 211 µM) | 32 (≈ 106 µM) |  |
| O=C(O)c1cn(CC(O)Cn2cnc([N+](=O)[O-])c2)c2cc(C(F)(F)F)ccc2c1=O (centres undefined) | 8 (≈ 18.8 µM) | 4 (≈ 9.38 µM) | 4 (≈ 9.38 µM) | 4 (≈ 9.38 µM) | 8 (≈ 18.8 µM) | 2 (≈ 4.69 µM) | 4 (≈ 9.38 µM) | 4 (≈ 9.38 µM) | 128 (≈ 300 µM) | 32 (≈ 75.1 µM) | 128 (≈ 300 µM) | 128 (≈ 300 µM) | 16 (≈ 37.5 µM) |
| O=C(O)c1cn(CC(O)Cn2cnc([N+](=O)[O-])c2)c2c(F)cc(F)cc2c1=O (centres undefined) | 8 (≈ 20.3 µM) | 16 (≈ 40.6 µM) | 16 (≈ 40.6 µM) | 8 (≈ 20.3 µM) | 32 (≈ 81.2 µM) | 32 (≈ 81.2 µM) | 32 (≈ 81.2 µM) | 32 (≈ 81.2 µM) | 256 (≈ 649 µM) | 256 (≈ 649 µM) | 16 (≈ 40.6 µM) | 64 (≈ 162 µM) | 16 (≈ 40.6 µM) |
| CCOC(=O)c1cn(CC(O)Cn2cnc([N+](=O)[O-])c2)c2ccc(C)cc2c1=O (racemic) | 8 (≈ 20 µM) | 16 (≈ 40 µM) | 16 (≈ 40 µM) | 8 (≈ 20 µM) | 4 (≈ 9.99 µM) | 8 (≈ 20 µM) | 8 (≈ 20 µM) | 4 (≈ 9.99 µM) | 8 (≈ 20 µM) | 8 (≈ 20 µM) | 2 (≈ 5 µM) | 128 (≈ 320 µM) |  |
| CCOC(=O)c1cn(CC(O)Cn2cnc([N+](=O)[O-])c2)c2cc(Cl)c(F)cc2c1=O (racemic) | 16 (≈ 36.5 µM) | 4 (≈ 9.12 µM) | 16 (≈ 36.5 µM) | 16 (≈ 36.5 µM) | 16 (≈ 36.5 µM) | 32 (≈ 72.9 µM) | 16 (≈ 36.5 µM) | 8 (≈ 18.2 µM) | 32 (≈ 72.9 µM) | 64 (≈ 146 µM) | 32 (≈ 72.9 µM) | 128 (≈ 292 µM) |  |
